Assay results: ChEMBL document CHEMBL1137706, “Design, synthesis, and anti-tumor evaluation of novel symmetrical bis-benzimidazoles” (Eur J Med Chem, 2009)

How the values were obtained:
Format in all cases: functional, cell-based
HeLa = assay: Antitumor activity against human HeLa cells after 72 hrs by MTT assay
Outline: (§1)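 Cells grown in RPMI1640 with 10% fetal bovine serum, seeded at 4.0 × 10^4 cells/well and left 4 h at 37 °C, 5% CO2 to adhere. Compound then added and incubation continued 72 h at 37 °C, 5% CO2. Viability read by standard MTT assay.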

SK-OV-3 = assay: Antitumor activity against human SKOV3 cells after 72 hrs by MTT assay; settings: SK-OV-3, 72 h; outline: as §1
BGC-823 = assay: Antitumor activity against human BGC823 cells after 72 hrs by MTT assay; settings: BGC-823, 72 h; outline: as §1

Structure (SMILES) | IC50 (HeLa) | IC50 (SK-OV-3) | IC50 (BGC-823)
CCOc1ccnc(CSc2nc3ccc(-c4ccc5nc(SCc6nccc(OCC)c6C)[nH]c5c4)cc3[nH]2)c1C | > 50 µM | > 50 µM | > 50 µM
COc1ccnc(CSc2nc3ccc(-c4ccc5nc(SCc6nccc(OC)c6OC)[nH]c5c4)cc3[nH]2)c1OC | > 50 µM | > 50 µM | > 50 µM
Clc1ccc(CSc2nc3ccc(-c4ccc5nc(SCc6ccc(Cl)nc6)[nH]c5c4)cc3[nH]2)cn1 | > 50 µM | > 50 µM | > 50 µM
c1ccc(CSc2nc3ccc(-c4ccc5nc(SCc6ccccn6)[nH]c5c4)cc3[nH]2)nc1 | 7.1 µM | 38.6 µM | 16.4 µM
c1cncc(CSc2nc3ccc(-c4ccc5nc(SCc6cccnc6)[nH]c5c4)cc3[nH]2)c1 | > 50 µM | 8.73 µM | > 50 µM
c1cc(CSc2nc3ccc(-c4ccc5nc(SCc6ccncc6)[nH]c5c4)cc3[nH]2)ccn1 | 32.4 µM | 2.81 µM | 11 µM
COc1c(Cl)ccnc1CSc1nc2ccc(-c3ccc4nc(SCc5nccc(Cl)c5OC)[nH]c4c3)cc2[nH]1 | 45.4 µM | > 50 µM | > 50 µM
COc1ccnc(CSc2nc3ccc(-c4ccc5nc(SCc6nccc(OC)c6C)[nH]c5c4)cc3[nH]2)c1C | > 50 µM | > 50 µM | > 50 µM
Cc1c(OCC(F)(F)F)ccnc1CSc1nc2ccc(-c3ccc4nc(SCc5nccc(OCC(F)(F)F)c5C)[nH]c4c3)cc2[nH]1 | 18.3 µM | 23 µM | > 50 µM
COc1c(C)cnc(CSc2nc3ccc(-c4ccc5nc(SCc6ncc(C)c(OC)c6C)[nH]c5c4)cc3[nH]2)c1C | > 50 µM | 2.95 µM | > 50 µM
CC(=O)O[C@H]1C(=O)[C@@]2(C)[C@H]([C@H](OC(=O)c3ccccc3)[C@]3(O)C[C@H](OC(=O)[C@H](O)[C@@H](NC(=O)c4ccccc4)c4ccccc4)C(C)=C1C3(C)C)[C@]1(OC(C)=O)CO[C@@H]1C[C@@H]2O [PACLITAXEL] |  | 0.00134 µM | 
